Measurements published in ChEMBL document CHEMBL1125010, “Relaxant activity of 4-amido-3,4-dihydro-2H-1-benzopyran-3-ols and 4-amido-2H-1-benzopyrans on guinea pig isolated trachealis” (J Med Chem, 1990).

How the values were obtained:
[1] = species: Cavia porcellus; assay: Intrinsic activity measured on Guinea pig tracheal spiral strips.; assay type: functional, Trachea
How it was run: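 Guinea pig isolated trachealis relaxation. Intrinsic activity is the compound's maximum relaxant response divided by the maximum produced by isoprenaline. Reported as an arithmetic mean.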

[2] = species: Cavia porcellus; assay: Inhibition of spontaneous tone in Guinea pig tracheal spiral strips.; assay type: functional, Trachea
How it was run: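 Guinea pig isolated trachealis, spontaneous tone. Relaxation is compared with the response to isoprenaline. IC50 is the concentration giving 50% of the isoprenaline response, read from the dose-response curve. Reported as the geometric mean, generally of four or more determinations.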

SMILES | IC50 ([2]; Cavia porcellus, Trachea) [µM] | IC50 [2] [µM] | Intrinsic activity [1]
CC1(C)C=C(n2ccccc2=O)c2cc(C(F)(F)F)ccc2O1 | 0.056 |  | 0.97
CC1(C)C=C(n2ccccc2=O)c2c[n+]([O-])ccc2O1 | > 20 |  | 0.01
CC1(C)C=C(n2ccccc2=O)c2cnccc2O1 | 2.1 |  | 0.93
CCc1ccc2c(c1)[C@@H](N1CCCC1=O)[C@H](O)C(C)(C)O2 | 2.68 |  | 0.92
COC(=O)C1=C(C)NC(C)=C(C(=O)OC)C1c1ccccc1[N+](=O)[O-] [NIFEDIPINE] | > 20 |  | 0.49
CC1(C)Oc2cc(C(F)(F)F)ccc2[C@@H](N2CCCCC2=O)[C@@H]1O (stereo in doubt; (+)24) |  | 0.36 | 0.89
CC1(C)C=C(N2CCCC2=O)c2cc(C#N)ccc2O1 | 1.57 |  | 0.91
CC1(C)Oc2cc(C(F)(F)F)ccc2[C@@H](N2CCCC2=O)[C@@H]1O | 0.73 |  | 0.9
CC1(C)C=C(N2CCCC2=O)c2ccc(C(F)(F)F)cc2O1 | 5.1 |  | 0.97
CC1(C)C=C(N2CCCCC2=O)c2cnccc2O1 | 2.2 |  | 0.92
CC1(C)Oc2ccc(C#N)cc2[C@@H](N2CCCCC2=O)[C@@H]1O | 0.27 |  | 0.82
CC(N/C(=N\C#N)Nc1ccncc1)C(C)(C)C (centres undefined) [PINACIDIL ANHYDROUS] | 3.63 |  | 0.86
Cc1ccc2c(c1)[C@@H](N1CCCCC1=O)[C@H](O)C(C)(C)O2 | 1.2 |  | 0.92
Cn1c(=O)c2[nH]cnc2n(C)c1=O.Cn1c(=O)c2[nH]cnc2n(C)c1=O.NCCN [AMINOPHYLLINE] | 20.1 |  | 0.54
CC1(C)Oc2ccc(C#N)cc2[C@@H](n2ccccc2=O)[C@@H]1O [EMAKALIM] | 0.76 |  | 0.96
CC1(C)Oc2ccc(C#N)cc2C(N2CCCC2=O)C1O (centres undefined) [CROMAKALIM] | 1.1 |  | 0.89
CC1(C)Oc2cccc(C(F)(F)F)c2[C@@H](N2CCCCC2=O)[C@@H]1O | > 20 |  | 0.13
CC1(C)C=C(N2CCCCC2=O)c2cc(C#N)ccc2O1 | 1.1 |  | 0.9
CC1(C)C=C(N2CCCCC2=O)c2ccc(C#N)cc2O1 | 3.96 |  | 0.86
CC1(C)Oc2cc(C#N)ccc2[C@@H](N2CCCCC2=O)[C@@H]1O | > 17 |  | 0.56
CC1(C)C=C(n2ccccc2=O)c2cc(C#N)ccc2O1 [BIMAKALIM] | 0.089 |  | 0.93

More lines, main results first:

IC50 ([2]; Cavia porcellus, Trachea) [µM] | IC50 [2] [µM] | SMILES | Intrinsic activity [1]
8.6 |  | CC1(C)Oc2ccncc2[C@@H](N2CCCC2=O)[C@@H]1O | 0.68
0.66 |  | CC1(C)Oc2ccncc2[C@@H](N2CCCCC2=O)[C@@H]1O | 0.84
0.41 |  | CC1(C)Oc2ccc(C(F)(F)F)cc2[C@@H](N2CCCC2=O)[C@@H]1O | 0.92
13.5 |  | Cc1ccc2c(c1)[C@@H](N1CCCC1=O)[C@H](O)C(C)(C)O2 | 0.62
 | 12.6 | CC1(C)Oc2cc(C(F)(F)F)ccc2[C@@H](N2CCCCC2=O)[C@@H]1O (stereo in doubt; (-)24) | 0.69
7.5 |  | CC1(C)C=C(N2CCC2=O)c2cc(C#N)ccc2O1 | 0.91
0.65 |  | CC1(C)C=C(N2CCCCC2=O)c2cc(C(F)(F)F)ccc2O1 | 0.89
2.97 |  | CC1(C)C=C(N2CCCCC2=O)c2ccc(C(F)(F)F)cc2O1 | 0.97
0.54 |  | CC1(C)Oc2ccc(C(F)(F)F)cc2[C@@H](n2ccccc2=O)[C@@H]1O | 0.96
0.018 |  | CC(C)(C)NCC(O)c1ccc(O)c(CO)c1 (centres undefined) [ALBUTEROL] | 0.98
6.7 |  | CC1(C)C=C(N2CCCC2=O)c2cnccc2O1 | 0.67
5.1 |  | CC1(C)Oc2ccncc2[C@@H](n2ccccc2=O)[C@@H]1O | 0.81
2.25 |  | CCc1ccc2c(c1)OC(C)(C)[C@@H](O)[C@@H]2N1CCCCC1=O | 0.83
0.058 |  | CC1(C)Oc2ccc(C(F)(F)F)cc2[C@@H](N2CCCCC2=O)[C@@H]1O | 0.96
> 20 |  | CC1(C)Oc2ccc(C#N)cc2[C@@H](N2CCC2=O)[C@@H]1O | 
 | 0.66 | CC1(C)Oc2cc(C(F)(F)F)ccc2[C@@H](N2CCCCC2=O)[C@@H]1O (racemic) | 
> 20 |  | CC1(C)C=C(N2CCCCC2=O)c2c(cccc2C(F)(F)F)O1 | 0.11
